Key:
[1] = melting temperature; fluorescence melt of hairpins on a sequencing array, two-state fit, raised by 9.35 °C to match UV melts; details: sodium 0.088 M
In short: (§1)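 Cy3 fluorescence of library hairpins on a sequenced MiSeq flow cell, with annealed Cy3 and quencher oligos, was imaged in 50 mM Na-HEPES pH 8.0, 25 mM NaCl in 2.5 °C steps up to 60 °C. Signals were normalised to pre-quench Cy3 and to control variants. Melting temperature and folding enthalpy came from bootstrapped two-state fits, inverse-variance combined over four replicates. Fitted temperatures were raised by 9.35 °C to match UV melts.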

[2] = folding enthalpy; higher = less favourable; fluorescence melt of hairpins on a sequencing array, two-state fit; details: sodium 0.088 M
In short: as §1

Row | Sequence | Tm [1] [°C] | folding enthalpy [2] [kcal/mol]
1 | GTTTTACGAAAGTACAAC (((.(((....))).))) | 35.5 | -25.8
2 | GCTACGCGAAAGCATAGC ((((.((....)).)))) | 53.9 | -28
3 | GCAACGCGAAAGCTATGC (((..((....))..))) | 36.8 | -11.6
4 | TCCCGGAAACGGGA (((((....))))) | 60.7 | -19.7
5 | GCGGCGCGAAAGCTGCGC (((..((....))..))) | 63.3 | -26.1
6 | GTATCGCGAAAGCGGTAC (((.(((....))).))) | 56.5 | -29.2
7 | GAGTAACGAAAGTTCCTC (((.(((....))).))) | 38 | -19.8
8 | GCGGAGCCCGC ((((...)))) | 49.4 | -11.3
9 | GGGAACGAAAGTTAGCCC ((((((....)))..))) | 33.1 | -17.2
10 | GAGCTTCCGAAAGGACTC (((..(((....)))))) | 29.2 | -27.4
11 | GACAACGGAAACGTTATC ((.((((....)))).)) | 31.5 | -21
12 | GGCAACGAAAGTTTAGCC ((((((....)))..))) | 43.5 | -29.1
13 | GCGATTGGTCGC ((((....)))) | 52.1 | -23.4
14 | GGTCACACGAAAGTGACC (((..(((....)))))) | 58.2 | -35.5
15 | GCTCGGCGAAAGCCTCGC ((..(((....)))..)) | 48.7 | -14.4
16 | GTGATCGAAAGATGACAC ((((((....)))..))) | 33.4 | -16.2
17 | GCGAGCTTTCGC ((((....)))) | 50.5 | -19.3
18 | GTCTTCTCGAAAGAGGAC (((..(((....)))))) | 33.5 | -17.2
19 | GGCTTCCCGAAAGGGGCC (((..(((....)))))) | 48.2 | -17.7
20 | GCTATGCGAAAGCAGCGC ((..(((....)))..)) | 54.2 | -18.9
21 | GAGCCAGGAAACTGGTTC ((.((((....)))).)) | 49.4 | -29.9
22 | GATCGGCAAGCCGATC ((((((....)))))) | 67 | -30.5
23 | GTGAAACGAAAGTTACAC (((.(((....))).))) | 46.2 | -29.7

Row | Sequence | Tm [1] [°C] | folding enthalpy [2] [kcal/mol]
24 | GGAGAACGAAAGTTGTCC (((.(((....))).))) | 51.5 | -34.6
25 | GAAACCGGAAACAGTTTC (((((.(....).))))) | 30.8 | -25
26 | CGGTCCGGAAACGGCCG (((.(((....)))))) | 57.6 | -26.7
27 | GCCTGGCGAAAGCCCAGC ((..(((....)))..)) | 47.3 | -10.9
28 | GCACCCGGAAACGAGTGC ((((.((....)).)))) | 51.6 | -48.8
29 | GATCGGCGACCGATC ((((((...)))))) | 56.4 | -34.2
30 | GTGATTGGAAACAGTCAC ((((.((....)).)))) | 45.4 | -36.6
31 | GAGTTACGAAAGTATCTC (((.(((....))).))) | 41.4 | -26
32 | GGTGACGAAAGTCCGACC ((((((....)))..))) | 39 | -15.3
33 | GTGTAAGGAAACTTACAC (((((((....))))))) | 54.2 | -42.2
34 | GATCTATGTATAGATC ((((((....)))))) | 48.2 | -36.9
35 | GTCTTACGAAAGTACGAC (((.(((....))).))) | 43.8 | -34.5
36 | GATCGTACCCACGATC ((((((....)))))) | 54.1 | -40
37 | GATCTGGCAGCAGATC ((((((....)))))) | 51.3 | -41.8
38 | GTAAACCGAAAGGTGTAC (((.(((....))).))) | 46.2 | -23.3
39 | GATCAACCTGTTGATC ((((((....)))))) | 55.2 | -41
40 | GATCGAACCGTCGATC ((((((....)))))) | 49.5 | -37
41 | GAGTTCGGAAACGGACTC ((((.((....)).)))) | 52 | -43.1
42 | GCAAAGCGAAAGCATTGC ((((.((....)).)))) | 58.9 | -21.1
43 | GCTCACGAAAGTGAAAGC ((((((....)))..))) | 48.9 | -21
44 | GCCGCGCGAAAGCACCGC ((.(.((....)).).)) | 46.5 | -13.8
45 | GTACACGAAAGTGGTAC ((((((....))).))) | 47.8 | -17.9
46 | GGAGCCGGAAACGGTTCC (((.(((....))).))) | 58.5 | -45.1

Row | Sequence | Tm [1] [°C] | folding enthalpy [2] [kcal/mol]
47 | AAGCGGAAACGCTT (((((....))))) | 57.3 | -17.5
48 | GGGCCCGAAAGGGTTCCC ((((((....)))..))) | 51.5 | -15.2
49 | GTTCTGGGAAACTAGGAC ((.((.(....).)).)) | 28.8 | -9.14
50 | GTTATGGAAACATAAC ((((((....)))))) | 47.5 | -30.3
51 | GTGCTAGGAAACTGGCAC ((((.((....)).)))) | 53.5 | -45.4
52 | CGACCGGAAACGGGATCG ((((((....)))..))) | 38.8 | -15.7
53 | GGGTGTGCGAAAGCACCC (((..(((....)))))) | 56.6 | -11.3
54 | GATCTGAAGTCAGATC ((((((....)))))) | 47.7 | -39.1
55 | GCGCGAGGAAACTCGTGC ((.((((....)))).)) | 62.9 | -42.3
56 | GATCCGCTACGGATC ((((((...)))))) | 57.2 | -31.7
57 | GGTCCACGAAAGTGCACC (((.(((....))).))) | 44.5 | -25.9
58 | GACCTGGGAAACCAGGCC (.(((((....))))).) | 46.4 | -12.7
59 | GAGGCTGGAAACAGCCCC (.(((((....))))).) | 46.1 | -8.68
60 | GATCCCGAGGGGGATC ((((((....)))))) | 59.7 | -35.3
61 | GTAGACGCGAAAGCGTAC (((..(((....)))))) | 36.9 | -8.63
62 | GGGCGGGGAAACCCGCTC (.(((((....))))).) | 64.7 | -15.2
63 | GTCAGACGAAAGTCGAC (((.(((....)))))) | 51.9 | -31.5
64 | GCTTGCCCGAAAGGGAGC (((..(((....)))))) | 48.1 | -14.7
65 | GATCTCGTTAGAGATC ((((((....)))))) | 65.1 | -39.9
66 | GATCCCATGGGGATC ((((((...)))))) | 65.8 | -33.2
67 | GGAAGCGAAAGCTCTCC ((((((....))).))) | 43.5 | -16.2
68 | GTGCACGAAAGTGTCAC ((((((....))).))) | 54.5 | -22.3
69 | GGCTTAACGAAAGTTGCC (((..(((....)))))) | 45.5 | -21.8

Row | Sequence | Tm [1] [°C] | folding enthalpy [2] [kcal/mol]
70 | GCTCAGGGAAACCCAAGC (((..((....))..))) | 33.3 | -12.9
71 | GGACGCGAAAGCGATTCC ((((((....)))..))) | 36.5 | -11
72 | GTGATTCCGAAAGGACAC (((..(((....)))))) | 31.1 | -15.3
73 | GATCATCGTGATGATC ((((((....)))))) | 57.8 | -38.4
74 | GGACCAGCGAAAGCTTCC (((..(((....)))))) | 25.2 | -10.3
75 | GAAAAGGCGAAAGCCTTC (((..(((....)))))) | 38.9 | -9.06
76 | GATCATGTGCATGATC ((((((....)))))) | 50.3 | -32.3
77 | GTGCGCCCGAAAGGGCAC (((..(((....)))))) | 64.3 | -10.4
78 | GCACATCGAAAGATATGC (((.(((....))).))) | 42.9 | -30.2
79 | GAACACGAAAGTGTCTTC ((((((....)))..))) | 52.8 | -24.3
80 | GCTTGTGGAAACATAAGC ((((.((....)).)))) | 46.8 | -29.9
81 | GGTATAGGAAACCATACC (((((.(....).))))) | 36.7 | -23.1
82 | GATCGGCCTCCCGATC ((((((....)))))) | 55.8 | -35
83 | GATCCAGGCTGGATC ((((((...)))))) | 53 | -46.7
84 | GCACAGGGAAACTTGTGC (((((.(....).))))) | 52.1 | -34.7
85 | GTCTGCCCGAAAGGGGAC (((..(((....)))))) | 34.8 | -10.9
86 | GTTCAGAAATGAAC (((((....))))) | 41.8 | -21.2
87 | GAGACCGAAAGGTGCCTC ((((((....)))..))) | 31.1 | -12.7
88 | GGACTACCGAAAGGTTCC (((..(((....)))))) | 32.8 | -11.2
89 | GCCTCCGAAAGGATGGC ((((((....))).))) | 57 | -36.6
90 | GTATAAGCGAAAGCTTAC (((..(((....)))))) | 33.8 | -9.03
91 | CGCACCGGAAACGGCGCG (((.(((....))).))) | 60.9 | -52.1
92 | GTTTTCGAAAGAAAAC ((((((....)))))) | 57.4 | -29.2

Reference: the array DNA melting data of Ke et al. (doi:10.1101/2024.01.08.574731)
